T cell HTS – T cell immune modulation candidate. 2C CD8+ T cell-vesicle binding, flow cytometry; active compounds read low. response (vesicle binding), % at 7 µM. 0.068% of 330,000 active. AID 2052;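 active = response, share of CD8 T cells binding vesicles, and their 90th percentile fluorescence all below set limits, cut at about 80% in these data, passing the limit was not always enough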;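 note: values below 100% mean blocked vesicle binding to the CD8+ T cells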
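Read-out – percent CD8+ FL2 mean versus row control · System – murine 2C transgenic CD8+ T lymphocytes · Times – 1.5 h cell–vesicle binding at 37 °C, then 20 min icy labelling · Control set – naked vesicles low, QL9 vesicles with vehicle high · Detection – cytometric PE anti-B7-1 and Alexa647 anti-CD8 signals after 1% paraformaldehyde fixation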
Rin1 Abl inh – human Rin1-Abl interaction inhibition; P00519+Q13671; inhibition, % at 7.35 µM; 0.4% of 360,000 active; AID 588664; TR-FRET Rin1/Abl binding, biochemical; in the data active = inhibition above about 5%, passing the limit was not always enough
SKN-1 inh – blocks SKN-1 activity in C. elegans. AID 624304. 0.49% of 360,000 active. inhibition, % at 21.8 µM. C. elegans VP596 Pgst-4::GFP/RFP ratio, acrylamide-induced, 24 h;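 active = interference check ratio from 0.5 to 1.5 plus GFP to RFP signal ratio inhibition reaching or exceeding a fixed threshold, cut at about 30% in these data, passing the limit was not always enough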
GRK2 aptamer HTS – inhibitors of human GRK2 displacing RNA aptamer. P25098. bead flow cytometry, FAM-aptamer displacement from GRK2. inhibition of aptamer binding, % at 10 µM. 0.59% of 330,000 active;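 active = inhibition of aptamer binding above 40%, roughly 3 SD of noise, on plates passing a quality check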;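 note: median bead fluorescence of bound FAM aptamer so fluorescent compounds give negative values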
Rce1 inhib – inhibitors of yeast Ras-converting enzyme; Q03530; yeast membranes, quenched prenylated peptide cleavage fluorescence; calls only; 0.27% of 290,000 active;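 active = fall in fluorescence gain of 50% or more versus controls, with final raw signal at or below 3038400; inconclusive = same 50% fall but final raw signal above 3038400; inactive = fall in fluorescence gain under 50%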
Target sequence (Q03530 whole entry, looked up): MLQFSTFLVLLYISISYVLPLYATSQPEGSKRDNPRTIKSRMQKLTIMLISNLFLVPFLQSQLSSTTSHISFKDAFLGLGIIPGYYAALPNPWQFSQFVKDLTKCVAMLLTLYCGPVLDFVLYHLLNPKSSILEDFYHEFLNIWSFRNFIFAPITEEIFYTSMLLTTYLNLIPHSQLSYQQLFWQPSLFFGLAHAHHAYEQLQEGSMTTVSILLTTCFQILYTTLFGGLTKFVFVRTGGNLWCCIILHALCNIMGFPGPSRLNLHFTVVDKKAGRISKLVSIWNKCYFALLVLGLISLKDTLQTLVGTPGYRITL
Myeloid diff 2 – compounds promoting myeloid differentiation; 1% of 360,000 active; AID 624256; ER-HoxA9 myeloid progenitors, lysozyme-GFP differentiation, flow cytometry; calls only at 10 µM;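 active = normalized GFP-positive differentiation at or above the plate's own cutoff, the solvent-only control mean plus 3 SD; inconclusive = no clear call, values can overlap the other calls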;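 note: cells exposed to compound for four days before flow analysis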
Numbers stand for hits; – = inactive; ? = inconclusive; · = not tested or not shown; + = active, no number. Sampled rows, rich in hits. Any-hit rate of the full collection: about 2.6%.

SMILES	T cell HTS	Rin1 Abl inh	SKN-1 inh	GRK2 aptamer HTS	Rce1 inhib	Myeloid diff 2
O=C(NC1CCN(C(=S)Nc2ccc(Cl)cc2)CC1)c1ccco1	–	–	47.3	–	–	–
CC1COc2c(N3CCN(C)CC3)c(F)cc3c(=O)c(C(=O)O)cn1c23 (centres undefined)	–	–	–	–	+	–
O=C(CSc1nnc(-c2ccccc2O)o1)Oc1ccc(OCc2ccccc2)cc1	–	–	–	–	–	+
N#C/C(=C/c1cccn1-c1cccc(C(=O)O)c1)c1ccc(Cl)cc1	–	–	–	–	–	+
C=CCNc1nc(Cl)ncc1F	–	–	–	–	–	?
CCOC(=O)C1=CN(CC2CCCCC2)CCC1=O	·	–	–	·	·	–
O=C(Nc1ccc(Cl)cc1)N1CCN(c2ncccn2)CC1	–	–	–	–	–	–
N#Cc1c(N)oc(-c2ccc3c(c2)OCO3)c1-c1ccc2c(c1)OCO2	–	–	43	–	–	–
CC(C)N(C(=O)Cn1c(=O)oc2ccccc21)c1ccccc1	–	–	–	–	–	–
N#Cc1ccsc1NC(=O)CSc1ncn[nH]1	–	–	–	–	–	–
O=C1c2cccc3c(N4CCCCC4)ccc(c23)C(=O)N1c1ccccn1	–	–	–	–	–	–
CC(C)C(OC(=O)c1nsc(Cl)c1Cl)C(=O)NC1CCCCC1 (centres undefined)	–	–	–	–	·	–
COC(=O)CN(n1cnnc1)S(=O)(=O)c1ccccc1Cl	67	–	–	–	·	–
COc1ccc(N(CC(=O)Nc2nc3ccc(C)cc3s2)S(=O)(=O)c2c(C)nn(C)c2C)cc1	–	–	–	–	–	+
CCN1C(=O)[C@H]2[C@@H](c3ccc(OC)cc3)N[C@]3(CCCN(Cc4ccc(C(F)(F)F)cc4)C3=O)[C@H]2C1=O	·	–	–	·	·	–
N#CC(C#N)=Cc1cccn1-c1ccc(C(=O)O)cc1	–	–	–	–	–	–
CCc1c(C2(O)CCCCC2)[nH]c2cc(C(F)(F)F)ccc12	–	–	–	–	–	–
O=C(c1cnc(Cl)c(Cl)c1)N1CCC(Cc2ccccc2)CC1	–	–	–	–	+	–
O=C(CCS(=O)(=O)c1ccc(F)cc1)Nc1nnc(-c2ccc(F)cc2)o1	–	–	–	–	–	–
COc1cccc(-c2cc(C(F)(F)F)n3ncc(S(=O)(=O)c4ccccc4)c3n2)c1	–	–	–	–	+	–
CC(C)(C)NC(=O)CSCc1ccc(Br)cc1	–	–	–	–	–	–
CC(OC(=O)/C(C#N)=C/c1ccc(N(C)C)cc1)C(=O)N(C)c1ccccc1 (centres undefined)	–	–	46	–	–	–
Cc1cccc(CN2C(=O)N/C(=C/c3ccc(C)s3)C2=O)c1	–	–	–	–	–	+
Cc1cc(OCc2cccc(Cl)c2)c(C)cc1CN1CCOCC1	–	–	72	–	–	–
O=C(COc1ccc(-c2nnco2)cc1)Nc1c(F)cccc1F	–	–	–	–	–	–
SMILES	T cell HTS	Rin1 Abl inh	SKN-1 inh	GRK2 aptamer HTS	Rce1 inhib	Myeloid diff 2
COC(=O)[C@@]1(Cc2ccc(F)cc2)[C@H]2C(CC(=O)C(=O)N3CCCC3)C(=O)C[C@H]2CN1C(=O)c1ccccc1 (some centres undefined)	·	·	–	·	·	–
CCSc1nnc(CCNS(=O)(=O)c2ccc(C(C)=O)cc2)n1C	–	–	–	–	–	–
CCOC1=C2CN(S(=O)(=O)c3ccc(C)cc3)[C@H](c3ccccc3)C[C@H]2n2c(=O)n(-c3ccccc3)c(=O)n2C1	·	–	–	·	·	–
CS(=O)(=O)Nc1ccccc1C(=O)Nc1ccc2c(c1)OCCO2	–	–	–	–	–	+
O=c1c(-c2ccco2)[n+]([O-])c2ccccc2n1OCc1ccccc1[N+](=O)[O-]	–	–	–	–	–	–
C=CCN1C(=O)C(=O)N(Cc2nc3ccccc3s2)C1=O	–	–	48	–	–	–
COCCCNC(=O)/C(C#N)=C/c1ccc(OCC(=O)O)c(OC)c1	–	–	–	44	–	–
COc1cccc(Cn2c(NCc3cccnc3)nc3c2c(=O)n(C)c(=O)n3C)c1	–	–	–	–	–	+
Cc1c2ccncc2cc2c1[nH]c1ccccc12	·	–	–	·	·	?
C[N+]1(CCOC(=O)C2(c3ccccc3)CCCC2)CCCCC1	–	–	–	–	–	–
COc1ccc(C(=O)c2c3ccc(C(F)(F)F)cc3[n+]([O-])n2CCCC(N)=O)cc1	–	–	–	–	–	–
COc1ccc(Cl)cc1NS(=O)(=O)N1CCOCC1	–	–	–	–	–	–
CCOC(=O)C(Oc1ccc2c(-c3ccc(OC)cc3)cc(=O)oc2c1C)c1ccccc1 (centres undefined)	–	–	36	–	–	–
COc1ccc2c(c1OC)C(=O)N(c1ccc(C)c(C)c1)C2=O	–	–	–	–	–	–
COc1cc2c3nnc(-c4ccc(F)cc4)c-3cn(Cc3ccc(C)cc3)c2cc1OC	–	–	–	–	–	+
Cc1ccccc1N1C(N)=NC(N)=NC1(C)C	–	–	·	–	–	+
CCCCn1nc(NC(=O)CC(C)C)c2cc3cc(OC)ccc3nc21	–	–	–	–	–	–
COc1ccc(OC)c(S(=O)(=O)NC(=O)C2(C)CCN2C(=O)Cc2ccc(Cl)cc2Cl)c1 (centres undefined)	·	–	–	·	·	–
Cc1oc(C(N)=O)nc1-c1ccccc1	–	–	–	–	–	–
CC(C1CC2CCC1C2)N1CC(O)=C(c2nc3ccccc3[nH]2)C1=N (centres undefined)	–	–	–	–	–	+
COc1ccc2[nH]c(=O)c(CN(Cc3cccnc3)C(=S)NCC3CCCO3)cc2c1 (centres undefined)	–	–	–	–	–	–
Nc1ccc2ncccc2c1N	–	–	–	–	·	+
CCOc1ccc2[nH]c(=O)c(CN(Cc3ccco3)Cc3nnnn3Cc3ccccc3)cc2c1	–	–	–	–	–	–
COc1cccc(NC(=O)C(OC(=O)c2ccc([N+](=O)[O-])o2)c2ccccc2)c1 (centres undefined)	–	–	–	–	–	–
CC(C)NC(=O)Nc1ccc2c(c1)C(=O)N([C@H](C)CO)C[C@H](C)[C@@H](CN(C)Cc1ccc(C(F)(F)F)cc1)OCCCC[C@H](C)O2	·	–	–	·	·	–
SMILES	T cell HTS	Rin1 Abl inh	SKN-1 inh	GRK2 aptamer HTS	Rce1 inhib	Myeloid diff 2
O=C(O)Cc1sc(Nc2ccccc2)nc1-c1cccs1	–	–	–	–	–	+
CN(C)c1ccc(N=Nc2nc3ccccc3n2C)cc1	–	–	62	–	–	–
O=C(Cc1ccc(F)cc1)N[C@@H]1c2ccccc2CC[C@@H]1O	·	–	–	–	·	–
COc1cc(C)ccc1S(=O)(=O)NC(=O)C1(C)CCN1C(=O)Cc1ccc(Cl)cc1Cl (centres undefined)	·	–	–	·	·	+
c1ccc(Cc2cc[n+](Cc3ccccn3)cc2)cc1	–	–	–	–	–	+
c1csc(CSc2nc3ccccc3s2)c1	–	–	78	–	–	–
Fc1ccc(COc2ccc(-c3nnco3)cc2)c(Cl)c1	–	–	87	–	·	?
